The record followed here is ChEMBL document CHEMBL4765230, “Discovery of Orally Efficacious Phosphoinositide 3-Kinase δ Inhibitors with Improved Metabolic Stability” (J Med Chem, 2016).

The target in series [1] is T1, Phosphatidylinositol 4,5-bisphosphate 3-kinase catalytic subunit delta isoform (Homo sapiens, UniProt O00329).
T1 sequence (O00329 whole entry): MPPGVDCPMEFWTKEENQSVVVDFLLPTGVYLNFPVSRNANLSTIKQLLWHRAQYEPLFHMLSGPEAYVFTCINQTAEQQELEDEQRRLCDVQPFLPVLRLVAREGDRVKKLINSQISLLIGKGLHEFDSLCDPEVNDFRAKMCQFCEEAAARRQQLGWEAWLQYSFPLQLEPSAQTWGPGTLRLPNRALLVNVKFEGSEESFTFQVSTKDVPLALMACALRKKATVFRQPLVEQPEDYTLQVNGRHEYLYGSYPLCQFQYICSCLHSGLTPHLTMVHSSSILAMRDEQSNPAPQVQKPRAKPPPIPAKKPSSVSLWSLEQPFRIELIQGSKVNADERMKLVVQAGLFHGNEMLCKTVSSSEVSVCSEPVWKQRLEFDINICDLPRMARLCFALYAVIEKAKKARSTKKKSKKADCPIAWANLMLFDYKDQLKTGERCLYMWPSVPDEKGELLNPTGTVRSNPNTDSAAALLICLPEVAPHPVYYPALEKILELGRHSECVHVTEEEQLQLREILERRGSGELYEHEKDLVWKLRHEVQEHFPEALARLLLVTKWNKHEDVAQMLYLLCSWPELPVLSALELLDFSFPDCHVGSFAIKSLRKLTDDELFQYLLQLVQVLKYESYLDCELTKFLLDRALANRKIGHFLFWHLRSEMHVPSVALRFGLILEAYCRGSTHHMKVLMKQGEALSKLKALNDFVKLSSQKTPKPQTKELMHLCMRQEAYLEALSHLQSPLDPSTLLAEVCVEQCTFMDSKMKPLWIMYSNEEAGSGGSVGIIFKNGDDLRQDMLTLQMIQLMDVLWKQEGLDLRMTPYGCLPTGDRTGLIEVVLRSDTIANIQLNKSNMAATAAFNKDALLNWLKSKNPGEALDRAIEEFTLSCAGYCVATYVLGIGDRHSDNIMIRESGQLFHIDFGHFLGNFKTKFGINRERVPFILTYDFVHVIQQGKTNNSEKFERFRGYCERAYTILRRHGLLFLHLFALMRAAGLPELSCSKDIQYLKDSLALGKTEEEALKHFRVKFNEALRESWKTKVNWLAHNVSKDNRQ
As to the kind of experiment: Inhibition of PI3K p110delta in human basophil assessed as reduction in anti-FCepsilonR1 mAb-stimulated basophil activation preincubated for 60 mins followed by anti-FCepsilonR1 mAb stimulation and measured after 25 mins by flow cytometry analysis. Background: A flow cytometer gives signals particle by particle.

Series [2] deals with Phosphatidylinositol 4,5-bisphosphate 3-kinase catalytic subunit alpha isoform (Mus musculus, UniProt P42337). As to the kind of experiment: Inhibition of PI3K p110alpha in mouse embryonic fibroblast cells assessed as reduction in PDGF-induced AKT phosphorylation at S473 residue preincubated for 2 hrs followed by PDGF stimulation and measured after 10 mins. Set-up: species or system MEF. The essentials:
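MEFs grown overnight in DMEM/15% FBS, starved 2 h in 0.1% FBS, treated 2 h with compound at various concentrations, then stimulated with PDGF (10 ng/mL) 10 min at 37 °C. Lysates probed for total Akt and phospho-Akt S473 by capillary immunoassay; geometric mean, triplicate.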

Series [3] can be described thus: AUC infinity in Lewis rat at 1 to 5 mg/kg, po administered as single dose. As to conditions: in vivo, dose 1-5 mg/kg; call rule not given here. It is filed as ADME, organism-based. The essentials: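 Female Lewis rats given a single oral dose of 1 or 5 mg/kg; plasma concentration–time profiles determined; mean ± SD, n = 3.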
In series [4] the target is Phosphatidylinositol 4,5-bisphosphate 3-kinase catalytic subunit gamma isoform (Homo sapiens, UniProt P48736). As to the kind of experiment: Inhibition of human full length PI3K p110gamma using […] as substrate measured after 30 mins by TR-FRET assay. For orientation: TR-FRET usually uses a lanthanide donor and a delayed reading to cut background.
Phosphatidylinositol 4,5-bisphosphate 3-kinase catalytic subunit gamma isoform, sequence (P48736 whole entry, canonical isoform): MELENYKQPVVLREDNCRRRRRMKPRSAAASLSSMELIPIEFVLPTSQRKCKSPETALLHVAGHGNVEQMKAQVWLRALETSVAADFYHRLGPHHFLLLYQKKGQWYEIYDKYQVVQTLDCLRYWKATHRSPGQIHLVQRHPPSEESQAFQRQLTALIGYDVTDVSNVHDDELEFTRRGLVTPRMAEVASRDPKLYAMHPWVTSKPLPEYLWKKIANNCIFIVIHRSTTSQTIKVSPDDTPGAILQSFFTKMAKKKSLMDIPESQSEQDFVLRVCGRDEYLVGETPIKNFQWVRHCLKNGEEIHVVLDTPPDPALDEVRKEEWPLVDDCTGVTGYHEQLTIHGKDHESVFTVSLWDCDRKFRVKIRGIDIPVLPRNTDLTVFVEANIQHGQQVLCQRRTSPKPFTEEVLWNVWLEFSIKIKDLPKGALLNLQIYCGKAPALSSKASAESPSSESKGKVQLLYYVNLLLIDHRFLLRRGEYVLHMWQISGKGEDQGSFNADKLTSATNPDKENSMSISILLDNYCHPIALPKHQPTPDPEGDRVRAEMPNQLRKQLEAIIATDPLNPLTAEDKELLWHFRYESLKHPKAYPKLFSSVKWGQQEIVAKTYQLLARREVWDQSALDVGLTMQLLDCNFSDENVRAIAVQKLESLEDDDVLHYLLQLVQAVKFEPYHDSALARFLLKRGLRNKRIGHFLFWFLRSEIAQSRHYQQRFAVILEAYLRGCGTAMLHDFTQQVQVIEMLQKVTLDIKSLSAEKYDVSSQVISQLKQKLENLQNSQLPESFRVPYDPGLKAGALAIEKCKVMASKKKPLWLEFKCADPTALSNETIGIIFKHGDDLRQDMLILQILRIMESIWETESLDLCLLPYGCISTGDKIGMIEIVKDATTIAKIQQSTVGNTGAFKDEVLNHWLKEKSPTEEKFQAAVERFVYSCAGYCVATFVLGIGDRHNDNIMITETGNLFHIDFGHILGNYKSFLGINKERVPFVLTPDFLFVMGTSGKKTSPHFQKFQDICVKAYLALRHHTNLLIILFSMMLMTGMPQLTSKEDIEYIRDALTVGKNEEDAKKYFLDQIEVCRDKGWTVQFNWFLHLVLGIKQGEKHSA

Series [5] is described as follows: Selectivity index, ratio of IC50 for inhibition of human full length PI3K p110alpha/p85alpha to IC50 for inhibition of human full length PI3K p110delta/p85alpha.
Series [6] in a line: Clearance in Sprague-Dawley rat at 1 mg/kg, iv measured over 24 hrs by LC/MS/MS analysis. As to conditions: in vivo. It is filed as ADME, organism-based. The essentials: (§1)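 Intravenous 1 mg/kg and oral 5 mg/kg doses. Vehicle: 5% ethanol/55% PEG 400/40% water for rats and dogs; 5% ethanol/22% PEG 400/73% water for cynomolgus; 5% ethanol/25% PEG 400/70% water for rhesus. Half-life and MRT from iv; mean ± SD, n = 3 per route.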

For the next series, the target named is PI3K p110 beta/p85 alpha (Homo sapiens, UniProt P42338). Description: Inhibition of recombinant human full-length N-terminal His-tagged PI3K p110beta/p85alpha using […] as substrate measured after 30 mins by TR-FRET assay. It is filed as protein-complex assay.
PI3K p110 beta/p85 alpha, sequence (P27986 whole entry): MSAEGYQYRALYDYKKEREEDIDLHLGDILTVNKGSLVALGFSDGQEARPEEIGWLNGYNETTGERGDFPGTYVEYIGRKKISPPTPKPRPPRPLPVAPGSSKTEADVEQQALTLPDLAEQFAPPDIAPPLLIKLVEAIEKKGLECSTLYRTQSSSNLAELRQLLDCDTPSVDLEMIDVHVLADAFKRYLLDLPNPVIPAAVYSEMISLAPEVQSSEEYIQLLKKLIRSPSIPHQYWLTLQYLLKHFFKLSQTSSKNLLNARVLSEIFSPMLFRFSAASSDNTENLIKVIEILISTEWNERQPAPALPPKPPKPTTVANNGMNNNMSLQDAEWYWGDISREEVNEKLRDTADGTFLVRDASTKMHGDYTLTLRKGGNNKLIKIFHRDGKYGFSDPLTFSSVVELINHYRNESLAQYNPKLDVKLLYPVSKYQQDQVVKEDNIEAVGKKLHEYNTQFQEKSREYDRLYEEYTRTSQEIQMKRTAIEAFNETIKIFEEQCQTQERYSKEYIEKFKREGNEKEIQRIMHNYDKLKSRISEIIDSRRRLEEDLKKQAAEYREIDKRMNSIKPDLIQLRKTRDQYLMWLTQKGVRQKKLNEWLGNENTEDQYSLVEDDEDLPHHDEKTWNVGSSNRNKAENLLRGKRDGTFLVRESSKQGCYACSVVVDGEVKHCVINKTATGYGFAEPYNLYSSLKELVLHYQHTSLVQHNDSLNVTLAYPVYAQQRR
PI3K p110 beta/p85 alpha, sequence (P42338 whole entry): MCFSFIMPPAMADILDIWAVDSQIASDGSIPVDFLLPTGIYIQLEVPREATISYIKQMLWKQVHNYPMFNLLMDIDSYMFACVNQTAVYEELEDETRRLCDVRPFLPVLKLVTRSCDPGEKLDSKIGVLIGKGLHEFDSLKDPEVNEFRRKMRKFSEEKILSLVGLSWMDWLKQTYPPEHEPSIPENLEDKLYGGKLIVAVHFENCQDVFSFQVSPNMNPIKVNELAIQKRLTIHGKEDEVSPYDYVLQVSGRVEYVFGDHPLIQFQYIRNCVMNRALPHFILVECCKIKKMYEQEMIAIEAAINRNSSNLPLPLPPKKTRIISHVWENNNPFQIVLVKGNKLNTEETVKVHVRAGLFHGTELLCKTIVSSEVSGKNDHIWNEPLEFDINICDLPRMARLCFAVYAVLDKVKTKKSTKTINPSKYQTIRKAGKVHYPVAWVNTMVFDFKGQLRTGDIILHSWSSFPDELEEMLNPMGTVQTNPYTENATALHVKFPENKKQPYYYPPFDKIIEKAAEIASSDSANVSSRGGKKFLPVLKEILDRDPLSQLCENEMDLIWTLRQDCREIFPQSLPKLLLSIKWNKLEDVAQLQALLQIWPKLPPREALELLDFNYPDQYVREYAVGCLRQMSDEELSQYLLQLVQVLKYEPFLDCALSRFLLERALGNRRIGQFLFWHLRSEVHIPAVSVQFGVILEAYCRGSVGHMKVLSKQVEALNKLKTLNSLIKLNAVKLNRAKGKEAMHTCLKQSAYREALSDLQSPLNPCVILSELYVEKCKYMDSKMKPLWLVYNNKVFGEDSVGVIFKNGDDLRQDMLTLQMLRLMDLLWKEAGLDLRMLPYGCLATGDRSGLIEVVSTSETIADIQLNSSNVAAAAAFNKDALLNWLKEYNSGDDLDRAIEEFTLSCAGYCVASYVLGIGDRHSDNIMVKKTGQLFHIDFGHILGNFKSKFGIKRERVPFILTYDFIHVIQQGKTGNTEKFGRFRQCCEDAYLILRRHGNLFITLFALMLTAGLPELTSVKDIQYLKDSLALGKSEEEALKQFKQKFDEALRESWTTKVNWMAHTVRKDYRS
Series [7] is described as follows: In vivo inhibition of PI3Kdelta in Lewis rat model of Freund's incomplete adjuvant-induced arthritis at 0.3 mg/kg, po bid administered for 7 days at 12 hrs interval starting from day 10 to day 16 post-immunization relative to control. It is filed as functional. The following applies: 168 h, time 7 day. The essentials:
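CIA Lewis rats dosed orally twice daily for 7 days at 0.3, 1 or 3 mg/kg; blood/plasma drug levels taken on day 7, 12 h after final dose, and related to PI3Kδ inhibition at trough.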

Series [8] can be described thus: Clearance in Beagle dog at 1 mg/kg, iv measured over 24 hrs by LC/MS/MS analysis. It is filed as ADME, organism-based, Canis lupus familiaris. As to conditions: in vivo. The essentials: as §1
A short description of series [9]: Oral bioavailability in Sprague-Dawley rat at 5 mg/kg measured over 24 hrs by LC/MS/MS analysis. It is filed as ADME, organism-based. The following applies: in vivo. The essentials: as §1
Another series concerns Rattus norvegicus. Description: Antiarthritic activity in Lewis rat model of Freund's incomplete adjuvant-induced arthritis assessed as reduction in ankle swelling at 1 mg/kg, po bid administered for 7 days at 12 hrs interval starting from day 10 to day 16 post-immunization by caliper method relative to control. It is filed as functional. On the set-up: scale not given: the % may be the effect or the level left. The following applies: time 7 day. The essentials: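 Established collagen-induced arthritis in female Lewis rats; oral dosing twice daily for 7 days from day 10 after second immunization. Right and left ankle diameters measured by caliper daily, days 9–18; ankle diameter AUC over days 11–18 compared with arthritic vehicle group (ANOVA, p < 0.05). n = 8/treatment group.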

Series [10] concerns the target Voltage-gated inwardly rectifying potassium channel KCNH2 (Homo sapiens, UniProt Q12809). Description: Inhibition of human ERG at 25 uM.
Series [11] can be described thus: Clearance in rat at 1 mg/kg, iv. It is filed as ADME, organism-based. The following applies: in vivo.
A short description of series [12]: Terminal half life in Beagle dog at 1 mg/kg, iv measured over 24 hrs by LC/MS/MS analysis. The following applies: in vivo, read-out: beta t1/2 (converted). It is filed as ADME, organism-based, Canis lupus familiaris. The essentials:
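Single intravenous dose of 1 mg/kg. Vehicles: rats and dogs 5% ethanol/55% PEG 400/40% water; cynomolgus monkeys 5% ethanol/22% PEG 400/73% water; rhesus monkeys 5% ethanol/25% PEG 400/70% water. Plasma concentration–time data gave Vss and iv half-life. Reported as mean ± SD, n = 3.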

A short description of series [13]: Clearance in cynomolgus monkey at 1 mg/kg, iv measured over 24 hrs by LC/MS/MS analysis. It is filed as ADME, organism-based, Macaca fascicularis. The following applies: in vivo. The essentials:
as §1

Phosphatidylinositol 4,5-bisphosphate 3-kinase catalytic subunit alpha isoform, sequence (P42337 whole entry, canonical isoform): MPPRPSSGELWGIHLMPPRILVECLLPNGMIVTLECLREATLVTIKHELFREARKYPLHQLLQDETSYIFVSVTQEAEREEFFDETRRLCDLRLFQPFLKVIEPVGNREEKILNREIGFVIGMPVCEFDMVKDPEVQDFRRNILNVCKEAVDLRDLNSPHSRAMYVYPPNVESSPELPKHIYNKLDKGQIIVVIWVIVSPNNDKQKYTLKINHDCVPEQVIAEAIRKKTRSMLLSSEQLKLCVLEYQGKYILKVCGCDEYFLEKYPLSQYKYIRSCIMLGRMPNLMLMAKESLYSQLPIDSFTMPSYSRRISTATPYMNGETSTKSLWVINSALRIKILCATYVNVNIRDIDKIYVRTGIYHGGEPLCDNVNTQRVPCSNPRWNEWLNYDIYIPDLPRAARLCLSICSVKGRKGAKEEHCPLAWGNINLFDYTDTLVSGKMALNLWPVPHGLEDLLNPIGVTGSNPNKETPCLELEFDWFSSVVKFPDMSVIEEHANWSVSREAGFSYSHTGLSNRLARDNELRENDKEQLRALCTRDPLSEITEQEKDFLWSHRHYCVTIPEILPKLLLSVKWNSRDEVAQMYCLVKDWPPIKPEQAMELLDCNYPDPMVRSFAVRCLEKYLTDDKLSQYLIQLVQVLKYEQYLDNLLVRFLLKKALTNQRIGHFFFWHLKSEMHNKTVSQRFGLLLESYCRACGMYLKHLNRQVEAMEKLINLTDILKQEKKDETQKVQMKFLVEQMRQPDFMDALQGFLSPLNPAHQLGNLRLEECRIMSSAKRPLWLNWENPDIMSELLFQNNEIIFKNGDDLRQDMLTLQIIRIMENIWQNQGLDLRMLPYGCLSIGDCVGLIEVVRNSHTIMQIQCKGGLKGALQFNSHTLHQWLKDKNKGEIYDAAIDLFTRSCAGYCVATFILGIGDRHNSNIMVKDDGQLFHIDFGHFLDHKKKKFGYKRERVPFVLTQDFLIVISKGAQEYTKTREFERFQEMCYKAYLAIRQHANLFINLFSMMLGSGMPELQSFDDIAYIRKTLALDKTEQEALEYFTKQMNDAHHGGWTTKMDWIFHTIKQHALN
Voltage-gated inwardly rectifying potassium channel KCNH2, sequence (Q12809 whole entry): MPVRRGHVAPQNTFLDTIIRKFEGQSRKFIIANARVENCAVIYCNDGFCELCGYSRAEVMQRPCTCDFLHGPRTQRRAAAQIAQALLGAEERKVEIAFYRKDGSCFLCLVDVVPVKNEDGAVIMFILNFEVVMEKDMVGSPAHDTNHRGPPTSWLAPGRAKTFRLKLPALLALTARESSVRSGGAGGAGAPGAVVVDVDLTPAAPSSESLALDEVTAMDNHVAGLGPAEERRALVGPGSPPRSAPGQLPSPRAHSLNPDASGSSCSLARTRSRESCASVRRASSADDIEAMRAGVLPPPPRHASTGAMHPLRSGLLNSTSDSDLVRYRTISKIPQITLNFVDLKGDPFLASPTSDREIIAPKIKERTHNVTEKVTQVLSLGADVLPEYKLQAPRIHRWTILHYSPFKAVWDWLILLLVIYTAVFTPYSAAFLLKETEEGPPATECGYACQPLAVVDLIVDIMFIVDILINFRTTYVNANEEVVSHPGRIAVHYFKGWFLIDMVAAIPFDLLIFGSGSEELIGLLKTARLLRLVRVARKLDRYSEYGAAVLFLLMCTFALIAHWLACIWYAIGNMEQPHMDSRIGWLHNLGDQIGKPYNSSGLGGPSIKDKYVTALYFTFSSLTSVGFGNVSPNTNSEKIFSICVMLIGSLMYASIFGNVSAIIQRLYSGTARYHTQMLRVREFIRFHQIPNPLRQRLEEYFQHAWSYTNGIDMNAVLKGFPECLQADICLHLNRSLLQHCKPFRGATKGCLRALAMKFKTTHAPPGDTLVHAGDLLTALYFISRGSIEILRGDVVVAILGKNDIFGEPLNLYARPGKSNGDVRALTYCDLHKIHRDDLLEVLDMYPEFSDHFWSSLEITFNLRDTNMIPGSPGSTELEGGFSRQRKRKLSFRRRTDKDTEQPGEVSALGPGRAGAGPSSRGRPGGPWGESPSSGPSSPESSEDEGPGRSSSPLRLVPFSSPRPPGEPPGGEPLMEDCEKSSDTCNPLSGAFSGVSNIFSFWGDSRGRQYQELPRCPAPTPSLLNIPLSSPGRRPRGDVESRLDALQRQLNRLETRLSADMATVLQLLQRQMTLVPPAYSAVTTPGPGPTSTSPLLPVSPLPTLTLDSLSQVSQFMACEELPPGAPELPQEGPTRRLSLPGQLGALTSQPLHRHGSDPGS

The term EC50 denotes the concentration at which the effect is half-maximal. For orientation: AUC(0-inf) means the area under the concentration-time curve extrapolated to infinity. By IC50 is commonly meant the midpoint of a concentration-inhibition curve. The clearance is the volume of plasma or blood freed of the substance per unit of time. As usually defined, the inhibition in vivo is the change of the read-out against control, counted positive when it falls. Broadly, the bioavailability is the share of a dose that reaches the circulation, judged against a reference dose that is usually intravenous. `N#Cc1c(N)nc(N)nc1N[C@H](c1nc2c(F)ccc(Cl)c2c(=O)n1-c1cccnc1)C1CC1` [GS-9901]: the values for the EC50 in [1] and in series [2] were 0.31 nM and 1170 nM, respectively. Moreover, in [3], the total exposure AUC(0-inf) is 16 µM·h. Moreover, the concentration for half-maximal inhibition (IC50) in [4] amounted to 190 nM; at PI3K p110 beta/p85 alpha, 100 nM. Further, the Ratio IC50 in [5] worked out at 750. Also, the clearance was 7.17 mL/min/kg in [6], 9 mL/min/kg in series [8], 7.17 mL/min/kg in series [11] and 6.83 mL/min/kg in series [13]. Moreover, in series [7], the inhibition in vivo at 0.3 mg/kg was found to be 60%. In series [9], this compound displayed a bioavailability of 57%. In addition, the Activity with Rattus norvegicus is recorded as 67%. In [10], the “inhibition (INH)” value is “Not Active”. In series [12], the half-life was 2.01 h.
